The sample as a whole holds a higher share of hits than the screen did.
XBP1 UPR activ = adaptive UPR (XBP1) activation. CHO-XBP1 luciferase reporter, IRE1-XBP1 UPR activation, luminescence; percent of tunicamycin response, DMSO as zero. activation, % at 20 µM. 330,000 tested, 0.33% active;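 active = versus positive control, 20 µM dose yields 30% or more activation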;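 also: 100% = tunicamycin at 10 µg/mL and 0% = DMSO only wells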
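Material: CHO-XBP1 cells stably carrying IRE1-XBP1-driven luciferase reporter / Amount: 1000 cells per well / Compound: 20 µM, 1% DMSO / Times: 6 h treatment, 37 °C / Detection: luciferase luminescence / Measure: % activation of reporter signal versus tunicamycin and DMSO controls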
B2AR ag = human beta-2 adrenergic receptor agonism by FAP. P07550. Am2.2-beta2AR cells, FAP receptor internalization, flow cytometry. response, % (no concentration beside the values). 340,000 tested, 0.43% active. AID 504454;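 active = response above a set limit, near 3 SD of response in nonfluorescent compounds, cut at about 42% in these data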
VLA-4 inh = inhibition in a human VLA-4 binding assay; VLA-4 expressing cells, ligand binding flow cytometry; 330,000 tested, 0.2% active; AID 2557; P13612; inhibition, % (about 7 µM as worked out from the volumes in the protocol); in the data active = inhibition above about 50%
Target sequence (P13612 whole entry, looked up): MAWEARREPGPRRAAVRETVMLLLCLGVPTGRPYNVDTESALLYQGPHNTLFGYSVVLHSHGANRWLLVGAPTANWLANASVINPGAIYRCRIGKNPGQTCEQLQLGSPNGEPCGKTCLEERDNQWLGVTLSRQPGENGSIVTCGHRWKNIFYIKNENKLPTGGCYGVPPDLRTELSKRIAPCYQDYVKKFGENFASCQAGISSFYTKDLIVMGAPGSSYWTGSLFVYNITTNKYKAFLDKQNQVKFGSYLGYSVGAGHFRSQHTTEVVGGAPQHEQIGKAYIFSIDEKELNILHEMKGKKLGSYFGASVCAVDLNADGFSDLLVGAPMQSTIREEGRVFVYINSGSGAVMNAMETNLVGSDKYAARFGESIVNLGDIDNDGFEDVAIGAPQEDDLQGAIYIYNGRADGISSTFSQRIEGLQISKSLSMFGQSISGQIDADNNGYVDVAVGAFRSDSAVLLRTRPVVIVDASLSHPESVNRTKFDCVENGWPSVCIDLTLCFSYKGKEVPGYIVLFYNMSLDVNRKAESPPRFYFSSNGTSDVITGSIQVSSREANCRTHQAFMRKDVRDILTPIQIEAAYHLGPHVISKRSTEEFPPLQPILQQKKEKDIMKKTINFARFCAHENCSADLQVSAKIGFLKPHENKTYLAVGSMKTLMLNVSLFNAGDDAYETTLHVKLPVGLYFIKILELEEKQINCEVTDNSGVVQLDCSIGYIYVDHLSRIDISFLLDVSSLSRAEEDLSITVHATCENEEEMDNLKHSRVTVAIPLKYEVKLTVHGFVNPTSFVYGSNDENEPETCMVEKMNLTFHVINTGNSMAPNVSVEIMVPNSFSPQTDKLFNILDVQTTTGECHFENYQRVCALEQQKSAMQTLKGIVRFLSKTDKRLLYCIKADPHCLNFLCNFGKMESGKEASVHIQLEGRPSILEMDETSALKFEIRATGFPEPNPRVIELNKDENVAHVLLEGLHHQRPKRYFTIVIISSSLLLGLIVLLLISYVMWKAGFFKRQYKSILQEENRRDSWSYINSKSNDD
CHOP inhibitor = inhibitors of CHOP induction in ER stress response; CHO-K1 CHOP-promoter luciferase, tunicamycin-induced, 15-18 h; inhibition, % at 10 µM; 220,000 tested, 3.8% active;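 active = compounds that reduced the stress-induced luciferase reporter signal by more than about 70% of percent inhibition, limit read from the data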;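 also: 0% = tunicamycin plus vehicle and 100% = wells without tunicamycin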
UPR CHOP act = apoptotic UPR (CHOP) activation | CHO-CHOP luciferase reporter, luminescence; percent of tunicamycin response over DMSO baseline | activation, % at 10 µM | 330,000 tested, 0.34% active | AID 449763;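 active = at 10 µM dose, activation of 40% or more, normalized to positive control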;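 also: 100% = tunicamycin at 10 µg/mL and 0% = DMSO alone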
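Dosing – one dose, 10 µM in 0.5% DMSO · System – CHO-CHOP cells, stable luciferase reporter of PERK-eIF2a-CHOP signalling · Input – 500 cells/well · Control set – tunicamycin 10 µg/mL final as positive, DMSO-only wells as negative · Timing – 6 h compound treatment, 37 °C · Measure – % activation vs tunicamycin · Technique – luminescence read with Steady-Glo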
Starred values were filed as active, the others as inactive.

How did O=C(NC1=C(NC2CCS(=O)(=O)C2)C(=O)c2ccccc2C1=O)c1ccccc1 (centres undefined) do in these assays?
XBP1 UPR activ: 12; B2AR ag: 8; VLA-4 inh: 13; CHOP inhibitor: 102*; UPR CHOP act: 3

Results for COc1ccc(/C(C)=N/OC/C(O)=C(\C#N)c2nc3ccccc3[nH]2)cc1OC ?
XBP1 UPR activ: -2; B2AR ag: -28; VLA-4 inh: -2; CHOP inhibitor: 39; UPR CHOP act: -1

What do the screens show for `O=[N+]([O-])c1ccc(O)c(/C=N/Nc2nn[nH]n2)c1`?
XBP1 UPR activ: 0; B2AR ag: 4; VLA-4 inh: -10; CHOP inhibitor: 8; UPR CHOP act: 2

How did CCCn1cnc2c(c1=O)c1nc3ccccc3nc1n2CCC1=CCCCC1 do in these assays?
CHOP inhibitor: 84*

How did O=C(N=Nc1c(O)[nH]c2ccc([N+](=O)[O-])cc12)c1ccccc1Cl do in these assays?
XBP1 UPR activ: -2; B2AR ag: -2; VLA-4 inh: 0; CHOP inhibitor: 6; UPR CHOP act: 1

How did CC(=O)c1c(C(C)=O)c(C)n(-c2cccc([N+](=O)[O-])c2)c1C do in these assays?
XBP1 UPR activ: 2; B2AR ag: 0; VLA-4 inh: -1; CHOP inhibitor: 7; UPR CHOP act: 2

Results for NS(=O)(=O)c1ccc(NCc2cc(Cl)ccc2OCc2ccccc2F)cc1 ?
XBP1 UPR activ: 1; B2AR ag: 7; VLA-4 inh: 2; CHOP inhibitor: 70*; UPR CHOP act: 2

What do the screens show for `COc1ccc(C(=O)N=C2SC3CS(=O)(=O)CC3N2c2ccc(N(C)C)cc2)cc1OC` (centres undefined)?
XBP1 UPR activ: 6; B2AR ag: 54*; VLA-4 inh: 8; UPR CHOP act: 3

What do the screens show for `CC(=O)c1sc(NC(=O)COc2c(C)cc(Cl)cc2C)nc1C`?
XBP1 UPR activ: -3; VLA-4 inh: -2; CHOP inhibitor: 83*; UPR CHOP act: -2

What do the screens show for `COc1ccc(-c2[nH]ncc2-c2ccc(Cl)cc2)c(O)c1`?
XBP1 UPR activ: -1; B2AR ag: 3; VLA-4 inh: -2; CHOP inhibitor: 86*; UPR CHOP act: -1

What do the screens show for `C=CCO/N=C(/C)c1c(O)c(CC)c(-c2ccccc2)n(-c2ccccc2)c1=O`?
XBP1 UPR activ: -2; B2AR ag: 12; VLA-4 inh: -3; CHOP inhibitor: 72*; UPR CHOP act: 0

How did O=S(=O)(c1ccc2c(c1)OCCO2)N1CCC(n2nnc3cc(C(F)(F)F)ccc32)CC1 do in these assays?
XBP1 UPR activ: 2; B2AR ag: -4; VLA-4 inh: 9; CHOP inhibitor: 70*; UPR CHOP act: 2

How did Cc1ccc(-c2nn(-c3ccccc3)cc2CO)cc1 do in these assays?
XBP1 UPR activ: 4; B2AR ag: -26; VLA-4 inh: 10; UPR CHOP act: 7

What do the screens show for `Cc1ccc(-c2nnc(Cc3ccc(Cl)cc3)o2)cc1`?
XBP1 UPR activ: 5; B2AR ag: -21; VLA-4 inh: 34; CHOP inhibitor: 57; UPR CHOP act: 2

Results for COC(=O)c1c(NC(=O)c2ccc(N(C)S(=O)(=O)c3ccc(C)cc3)cc2)sc2c1CCCC2 ?
XBP1 UPR activ: 0; B2AR ag: -6; VLA-4 inh: 9; CHOP inhibitor: -1; UPR CHOP act: 0

What do the screens show for `CC(=O)N1CCC(C(=O)c2ccc(Cl)cc2)CC1`?
XBP1 UPR activ: -3; B2AR ag: 2; VLA-4 inh: 1; CHOP inhibitor: 89*; UPR CHOP act: -2

How did CCCCN(CCCC)CCCN1CC(=O)N2[C@@H](Cc3c([nH]c4ccccc34)C2(C)C)C1=O do in these assays?
XBP1 UPR activ: -4; B2AR ag: 0; VLA-4 inh: 9; UPR CHOP act: 5

Results for Cc1ccc(C)c(N(C(=O)Cn2nnc3ccccc32)C(C(=O)NC(C)(C)C)c2ccsc2)c1 (centres undefined) ?
XBP1 UPR activ: 7; B2AR ag: -1; VLA-4 inh: -1; CHOP inhibitor: 71*; UPR CHOP act: 0

What do the screens show for `O=C(CSc1nnc(C23CC4CC(CC(C4)C2)C3)o1)Nc1ccc(N2CCOCC2)c(Cl)c1`?
XBP1 UPR activ: -2; B2AR ag: -8; VLA-4 inh: 2; CHOP inhibitor: 76*; UPR CHOP act: 2

What do the screens show for `CCOC(=O)c1ccccc1NC(=O)c1ccc(NS(C)(=O)=O)cc1`?
XBP1 UPR activ: 6; B2AR ag: -3; VLA-4 inh: 3; CHOP inhibitor: 80*; UPR CHOP act: -1

Results for Cc1cccc(NC(=O)CSc2n[nH]c(-c3cccnc3)n2)c1 ?
XBP1 UPR activ: 1; B2AR ag: -1; VLA-4 inh: -2; UPR CHOP act: 0

Results for CCCN1C(=O)c2ccccc2NC1c1ccc(O)c(OCC)c1 (centres undefined) ?
XBP1 UPR activ: 1; B2AR ag: 4; VLA-4 inh: 11; UPR CHOP act: 0

Results for COc1ccc(NC(=O)C2CCCN2C(=O)NC2CCCCC2)c(OC)c1 (centres undefined) ?
XBP1 UPR activ: -3; B2AR ag: -4; VLA-4 inh: 7; UPR CHOP act: 1

What do the screens show for `CCOC(=O)c1sc2nc(NC(=O)C3CC3)sc2c1C`?
XBP1 UPR activ: 3; B2AR ag: -13; VLA-4 inh: -25; CHOP inhibitor: 99*; UPR CHOP act: 6

Results for Cc1ccc(CC(NC(=O)C2CCCCC2)C(=O)O)cc1 (centres undefined) ?
XBP1 UPR activ: 0; B2AR ag: -4; UPR CHOP act: 1

How did CC(C)C[C@H](NC(=O)c1nc[nH]c1C(=O)N[C@@H](CCCCN)C(=O)OC(C)(C)C)C(=O)OC(C)(C)C do in these assays?
XBP1 UPR activ: -2; B2AR ag: 16; VLA-4 inh: -6; UPR CHOP act: 2

Results for Oc1ccc(C2C(c3ccccc3)=NN=C(c3ccc(Cl)cc3)N2O)c(O)c1 (centres undefined) ?
XBP1 UPR activ: 1; B2AR ag: 0; VLA-4 inh: -42; CHOP inhibitor: 7; UPR CHOP act: 3

Results for N/C(=N\c1nc(C(F)(F)F)cc(=O)[nH]1)Nc1ccc(Cl)cc1 ?
XBP1 UPR activ: -1; VLA-4 inh: 2; CHOP inhibitor: 53; UPR CHOP act: -2

What do the screens show for `CC1CCc2nc(N)c(C#N)c(-c3cccn3C)c2C1` (centres undefined)?
XBP1 UPR activ: 2; B2AR ag: 1; VLA-4 inh: -2; CHOP inhibitor: 71*; UPR CHOP act: 3

What do the screens show for `CC1CCc2c(sc3nc(C(C)(C)C)nc(N4CCN(C(=O)CCl)CC4)c23)C1` (centres undefined)?
XBP1 UPR activ: -10; B2AR ag: 50*; VLA-4 inh: 15; UPR CHOP act: -11

How did COc1ccccc1C1=NOC(C)(c2sc(-c3ccc(Cl)cc3)nc2C)C1 (centres undefined) do in these assays?
XBP1 UPR activ: 3; B2AR ag: -5; VLA-4 inh: -1; CHOP inhibitor: -28; UPR CHOP act: 1

Results for CCOC(=O)N1CCN(C(=O)C2CCN(C(=O)c3ccc([N+](=O)[O-])cc3)CC2)CC1 ?
XBP1 UPR activ: -2; B2AR ag: -5; VLA-4 inh: 15; UPR CHOP act: 1

Results for Cc1cc(C(=O)CSc2nc3ccccc3c(=O)n2C)c(C)n1Cc1ccc2c(c1)OCO2 ?
XBP1 UPR activ: 1; B2AR ag: 8; VLA-4 inh: 25; CHOP inhibitor: 79*; UPR CHOP act: 4

Assay outcomes as filed in PubChem BioAssay.
